Reference: ChEMBL document CHEMBL4130515, “Identification of Privileged Antichlamydial Natural Products by a Ligand-Based Strategy” (J Nat Prod, 2017)

Columns and labels:
HL = test: (§1) Cytotoxicity against human HL cells assessed as cell viability at 50 uM after 72 hrs by resazurin dye based fluorescence assay relative to control; settings: hl, 72 h, 50 µM
How it was run: (§2)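 HL cells grown overnight to confluence, then exposed to compound at 50 μM for 72 h at 37 °C, four parallel replicates. Read-out after 2 h with 20 μM resazurin in PBS, fluorescence at 570/590 nm (ex/em). Viability % is relative to cells in 0.25% DMSO medium. Usnic acid 50 μM as positive control.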

[1] = as §1; settings: HL cells, read-out: Activity; how it was run: as §2
Chlamydia pneumoniae [2] = test: Antichlamydial activity against Chlamydia pneumoniae K7 infected in HL cells assessed as chlamydial inhibition at 50 uM after 70 hrs by fluorescent microscopic analysis; assay type: functional
How it was run: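 Confluent HL cells infected with C. pneumoniae K7 at MOI 0.3 in medium with 1 μg/mL cycloheximide, centrifuged 500 rpm 1 h, then held at 37 °C for 1 h. At 2 h, compound added at 50 μM or DMSO vehicle. After 70 h at 37 °C, inclusions stained and counted in four fields per coverslip under a fluorescence microscope (20×). Inhibition % is relative to mean vehicle counts.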

Chlamydia pneumoniae [3] = test: Antichlamydial activity against Chlamydia pneumoniae K7 infected in HL cells after 70 hrs by fluorescent microscopic analysis; assay type: functional, organism-based; settings: K7, HL, 70 h
How it was run: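 HL cells grown to confluence, infected with C. pneumoniae K7 at MOI 0.3 in medium with 1 μg/mL cycloheximide, centrifuged 500 rpm 1 h, then 37 °C 1 h. At 2 h, inoculum replaced by cycloheximide medium with compound at 12 concentrations from 1 nM to 100 μM. Incubated 70 h at 37 °C, stained, and inclusions counted by fluorescence microscopy. Three runs; IC50 from variable-slope sigmoidal fit. Azithromycin 20 nM as positive control.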

Row | Structure (SMILES) | Activity (HL) | viability at 72 h, 50 µM [1] [%] | inhibition at 50 µM (Chlamydia pneumoniae [2]) [%] | IC50 (Chlamydia pneumoniae [3]) [µM]
1 | O=c1cc(-c2ccccc2)oc2cc(O)cc(O)c12 [CHRYSIN] | Toxic |  |  | 
2 | COc1ccc2ccc(=O)oc2c1CC=C(C)C [OSTHOLE] | Toxic |  |  | 
3 | OC1c2ccccc2N=C2CCCN21 (stereo not given) [PEGANOLE] |  | 95.2 | 66.2 | 35.1
